{
  "source": "paper PMC4310348",
  "about": "(Drug Design, Development and Therapy, 2015)",
  "key": {"[1]": {"test_system": "Staphylococcus aureus (20)", "test": "MIC testing", "assay_type": "cell-based", "how_it_was_run": "(§1)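 Clinical bovine mastitis isolates from Australian dairy cattle, except MRSA isolates, which came from small-animal infections. Streptococci were speciated by biochemical tests and partial 16S rDNA sequencing. S. aureus was separated from coagulase-negative staphylococci by tube coagulase and latex agglutination. MICs followed CLSI guidelines for lipophilic compounds: lowest concentration preventing growth, judged visually and by OD600. MIC50/MIC90 were collated per species.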"}, "[2]": {"test_system": "Streptococcus agalactiae (12)", "test": "MIC testing", "assay_type": "cell-based", "how_it_was_run": "as §1"}, "[3]": {"test_system": "Coagulase-negative staphylococci (14)", "test": "MIC testing", "assay_type": "cell-based", "how_it_was_run": "as §1"}, "[4]": {"test": "Solubility of lasalocid in various solvents and milk", "assay_type": "physicochemical", "details": "thermodynamic from solid", "how_it_was_run": "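Excess solid test compound was added to each solvent and shaken for 24 hours. Samples were then filtered through 0.45 µm nylon, diluted and quantified by reversed-phase C8 HPLC with UV detection at 308 nm. The mobile phase was methanol:1.5% acetic acid (90:10) at 1.0 mL/min. All measurements were made in triplicate.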"}, "[5]": {"test_system": "Gram-positive mastitis organisms (57)", "test": "MIC testing", "assay_type": "cell-based", "details": "all 57 Gram-positive bovine mastitis isolates", "how_it_was_run": "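MICs were run per CLSI guidelines for lipophilic compounds across the pooled bovine mastitis isolates. MIC was the lowest concentration preventing growth, judged visually and by OD600. MIC50 and MIC90 are the lowest concentrations inhibiting 50% and 90% of the whole collection.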"}, "Milk distribution study": {"test": "Milk distribution study", "assay_type": "in vivo, Lactating Holstein dairy cows", "details": "six doses of 150 or 300 mg at 12-hourly intervals per quarter (IVP 7, IVP 8)", "how_it_was_run": "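Lactating Holstein cows aged 2–10 years had two contralateral quarters challenged intramammarily with S. uberis. After mastitis was detected, quarters received a PVP–lasalocid solid dispersion in Miglyol 812/Aerosil R972 after each milking, six infusions 12-hourly. Milk was sampled at set times, with time 0 at the first dose. Samples of 100 µL were extracted with 900 µL methanol, centrifuged and analysed by C8 HPLC-UV at 308 nm.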"}, "[6]": {"test": "pH-solubility determination of lasalocid", "assay_type": "physicochemical", "how_it_was_run": "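pH–solubility used MilliQ water adjusted with NaOH/HCl, or Universal buffer adjusted with 0.2 M NaOH, over pH 1.8–8. The buffer contained boric, citric and phosphoric acids at 0.04 M each. Excess solid was shaken for 24 hours, filtered through 0.45 µm nylon, diluted and quantified by C8 HPLC-UV at 308 nm. Measurements were made in triplicate.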"}, "[7]": {"test_system": "Streptococcus uberis (11)", "test": "MIC testing", "assay_type": "cell-based", "how_it_was_run": "as §1"}, "MRSA (10)": {"test_system": "MRSA (10)", "test": "MIC testing", "assay_type": "cell-based, methicillin-resistant Staphylococcus aureus", "how_it_was_run": "as §1"}},
  "data": [
    {"smiles": "CC[C@@H](C(=O)[C@@H](C)[C@@H](O)[C@H](C)CCc1ccc(C)c(O)c1C(=O)O)[C@H]1O[C@](CC)([C@H]2CC[C@](O)(CC)[C@H](C)O2)C[C@@H]1C", "note": "[lasalocid]", "values": [
      {"measurement": "MIC50", "setting": "[1]; Staphylococcus aureus", "value": 1, "unit": "µg/mL"},
      {"measurement": "MIC90", "setting": "[1]; Staphylococcus aureus", "value": 1, "unit": "µg/mL"},
      {"measurement": "MIC range", "setting": "[1]; n=20 isolates", "value": "0.5 to 1", "unit": "µg/mL"},
      {"measurement": "MIC50", "setting": "[2]; Streptococcus agalactiae", "value": 2, "unit": "µg/mL"},
      {"measurement": "MIC90", "setting": "[2]; Streptococcus agalactiae", "value": 4, "unit": "µg/mL"},
      {"measurement": "MIC range", "setting": "[2]; n=12 isolates", "value": "2 to 4", "unit": "µg/mL"},
      {"measurement": "MIC50", "setting": "[3]", "value": 1, "unit": "µg/mL"},
      {"measurement": "MIC90", "setting": "[3]", "value": 2, "unit": "µg/mL"},
      {"measurement": "MIC range", "setting": "[3]; n=14 isolates", "value": "0.5 to 2", "unit": "µg/mL"},
      {"measurement": "solubility at 24 h", "setting": "[4]; DMSO, organic solvent or mixture", "value": "298000 ± 42400", "unit": "µg/mL"},
      {"measurement": "solubility at 24 h", "setting": "[4]; MilliQ water, water", "value": "750 ± 100", "unit": "µg/mL"},
      {"measurement": "solubility at 24 h", "setting": "[4]; methanol, organic solvent or mixture", "value": "84700 ± 1630", "unit": "µg/mL"},
      {"measurement": "solubility at 24 h", "setting": "[4]; milk, plasma or biological fluid", "value": "438 ± 13.1", "unit": "µg/mL"},
      {"measurement": "MIC50", "setting": "[5]", "value": 2, "unit": "µg/mL"},
      {"measurement": "MIC90", "setting": "[5]", "value": 4, "unit": "µg/mL"},
      {"measurement": "Time after the first dose until which high milk concentration was maintained", "setting": "Milk distribution study", "value": 72, "unit": "h"},
      {"measurement": "Time after the first treatment by which residues in milk were not detectable", "setting": "Milk distribution study", "value": "≤ 144", "unit": "h"},
      {"measurement": "Time of peak lasalocid concentration in milk after the first dose", "setting": "Milk distribution study", "value": 24, "unit": "h"},
      {"measurement": "Solubility at pH 1.8", "setting": "[6]; MilliQ water with NaOH and HCl for pH adjustment", "value": "non-detectable"},
      {"measurement": "Solubility at pH 1.8", "setting": "[6]; Universal buffer", "value": "nondetectable"},
      {"measurement": "solubility at 24 h", "setting": "[6]; Universal buffer, pH 8, aqueous buffer, thermodynamic from solid", "value": "9.66 ± 0.04", "unit": "µg/mL"},
      {"measurement": "MIC50", "setting": "[7]; Streptococcus uberis", "value": 0.5, "unit": "µg/mL"},
      {"measurement": "MIC90", "setting": "[7]; Streptococcus uberis", "value": 0.5, "unit": "µg/mL"},
      {"measurement": "MIC range", "setting": "[7]; n=11 isolates", "value": "0.5 to 1", "unit": "µg/mL"},
      {"measurement": "MIC50", "setting": "MRSA (10); Staphylococcus aureus, MRSA", "value": 0.5, "unit": "µg/mL"},
      {"measurement": "MIC90", "setting": "MRSA (10); Staphylococcus aureus, MRSA", "value": 0.5, "unit": "µg/mL"},
      {"measurement": "MIC range", "setting": "MRSA (10); n=10 isolates from small animals", "value": "0.25 to 0.5", "unit": "µg/mL"}
    ]}
  ]
}
